Compound activity: PubChem BioAssay, Broad Institute
Hits are enriched below; roughly 2% of the tested compounds scored in any of these assays.
E-selectin induc: E-selectin induction on HUVECs; HUVEC E-selectin immunofluorescence imaging; normalized: neutral wells 0, TNF-alpha wells 100; activation, % at 7.58 µM; 0.37% of 260,000 active;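 active = mean E-selectin-positive cell signal at least 10% of the positive control, reached in at least 60% of replicates, without over 20% cell loss; inconclusive = no rule given, readout overlaps actives, possibly toxicity-flagged; inactive = the rest, including those meeting only one limit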
Target sequence (P16581 whole entry, looked up): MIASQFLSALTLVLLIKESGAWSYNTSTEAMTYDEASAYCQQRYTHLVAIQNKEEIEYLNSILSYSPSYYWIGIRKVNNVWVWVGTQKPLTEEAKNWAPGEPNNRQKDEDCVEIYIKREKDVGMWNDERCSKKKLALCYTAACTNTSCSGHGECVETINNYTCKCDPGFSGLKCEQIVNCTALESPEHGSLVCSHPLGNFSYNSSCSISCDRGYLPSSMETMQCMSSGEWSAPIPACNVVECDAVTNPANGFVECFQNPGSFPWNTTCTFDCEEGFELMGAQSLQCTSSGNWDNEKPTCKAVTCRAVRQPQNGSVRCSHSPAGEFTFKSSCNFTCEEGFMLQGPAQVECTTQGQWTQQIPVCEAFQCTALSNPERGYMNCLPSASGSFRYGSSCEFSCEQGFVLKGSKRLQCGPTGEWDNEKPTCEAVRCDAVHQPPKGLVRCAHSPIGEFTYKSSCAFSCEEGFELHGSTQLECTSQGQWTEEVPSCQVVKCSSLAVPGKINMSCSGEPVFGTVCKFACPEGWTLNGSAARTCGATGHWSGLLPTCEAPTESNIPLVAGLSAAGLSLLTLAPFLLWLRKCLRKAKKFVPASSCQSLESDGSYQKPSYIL
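System: HUVEC, human umbilical vein endothelial cells; quantity: 3,000 cells/well; buffer or medium: EGM-2 medium, gelatin-coated wells; dosing: single-point compound dose; detection: immunofluorescence imaging; evaluation: % PE-positive cells; benchmarks: TNF-alpha, DMSO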
S100A4 inh HTS: inhibitors of human S100A4 binding to myosin IIA peptide; AID 652163; 0.14% of 360,000 active; P26447; S100A4/TAMRA-MyoIIA peptide fluorescence polarization; inhibition, % at 10.7 µM;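 active = mean inhibition of at least 70% across replicates, with every replicate also reaching that level; inconclusive = mean inhibition reaches 70% but some replicates fall short; inactive = mean inhibition below 70%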
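System – human S100A4 monomer protein, biochemical binding assay · Buffer or medium – Calcium-containing HEPES buffer, pH 7.2 · Timing – 5 min between mix addition and reading · Also added – TAMRA-labelled myosin IIA heavy-chain peptide probe, 5 nM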
DENV2 CPE rescue: DENV2-induced cell death inhibition; DENV2-infected cells, cytopathic effect rescue, plate reader; 1.7% of 350,000 active; AID 651640; CPE inhibition, % at 9.99 µM; in the data active = CPE inhibition above about 20%, passing the limit was not always enough; inconclusive = no clear call, values can overlap the other calls; tested in BHK-21 cells
XiGFP reactiv: X-chromosome reactivation activator; XiGFP mouse fibroblasts, % GFP-positive cells imaging, 3 d; cells co-treated with 5-aza-dC sensitizer; scaled so ellipticine positive control = 100%; activation, % at 7.58 µM; 0.055% of 360,000 active; AID 743238;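 active = mean normalized replicate activation at least 10% and every replicate at or above 10%; inconclusive = only one of the two criteria met; inactive = mean below 10% and not all replicates reach 10%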
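Assay system: SV40-immortalized XiGFP fibroblast cells, line 68-5-11; buffer or medium: DMEM plus 5-aza-dC sensitizer; compound: one concentration, pinned; timing: compounds 3 days, fix/stain 15 min at room temperature; benchmarks: positive control ellipticine, 6 µM final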
Hits are given with their value; 0 = inactive; ? = inconclusive; - = no result shown.

SMILES	E-selectin induc	S100A4 inh HTS	DENV2 CPE rescue	XiGFP reactiv
Nc1ccn([C@@H]2O[C@H](C(=O)Nc3ccc(C(=O)N4CCCCC4)cc3)[C@@H](O)[C@H]2O)c(=O)n1	0	0	?	-
O=C(NCCc1ccc(Cl)cc1)C1(c2ccccc2)CC1	0	0	0	0
C[C@@H]1CN([C@@H](C)CO)C(=O)c2cc(NC(=O)Nc3ccc(F)cc3)ccc2O[C@H]1CN(C)Cc1ccccc1	0	0	0	0
C/C=C/c1ccc([C@@H]2[C@@H](CO)N(C(=O)NCCC)[C@H]2CN(C)C(=O)CC)cc1	0	-	77.6	0
C[C@H]1CN([C@@H](C)CO)C(=O)c2cccc(NC(=O)c3nc4ccccc4s3)c2O[C@@H]1CN(C)C(=O)NC1CCCCC1	0	0	0	0
CCN(c1ccccc1)c1cc(C)nc2nc(C)nn12	0	0	0	0
Cc1ccc(N2C(=O)[C@@H]3C(c4cccnc4)=NO[C@@H]3C2=O)c(C)c1	30.7	0	0	0
COc1ccc(NC(=O)N2CC(=O)N3[C@H](C2)[C@H](c2ccc(C#CCC4CCCC4)cc2)[C@@H]3CO)cc1	0	0	0	0
CCS(=O)(=O)N1CCCCN2[C@H](CO)[C@@H](c3ccc(C#Cc4ccccc4OC)cc3)[C@@H]2C1	0	0	0	0
Cc1nnc(N/N=C/c2c(O)n(-c3cccc(C(F)(F)F)c3)c(=O)c3ccccc23)[nH]c1=O	0	0	0	0
C[C@H](CO)N1C[C@H](C)[C@H](CN(C)C(=O)Nc2ccc(F)cc2)Oc2c(NC(=O)c3nc4ccccc4s3)cccc2C1=O	0	0	31	0
NC(=O)c1ccsc1NC(=O)COC(=O)[C@@H]1CCCN1C(=O)c1cccs1	-	0	122	0
CO[C@H]1CN(C)C(=O)c2cc(NC(=O)CC(F)(F)F)ccc2OC[C@@H](C)N(C(=O)C2CC2)C[C@H]1C	0	0	38	0
O=C1Nc2ccccc2C1Cc1ccc(OC(F)(F)F)cc1 (stereo not drawn)	0	0	0	0
CN(C)c1ccc(Cc2cc3c(O)ccc(O)c3cc(Cc3ccc(N(C)C)cc3)c2=O)cc1	0	0	0	0
CC(C)CC#Cc1ccc2c(c1)O[C@H](CN(C)C(=O)c1ccccc1)[C@H](C)CN([C@@H](C)CO)S2(=O)=O	85	0	0	0
O=C(C1CCCC1)N1CC2(C1)[C@@H](c1ccccc1)[C@@H](CO)N2Cc1ccc(Cl)cc1	0	0	0	0
COc1ccccc1NC(=O)N1CCCCN2[C@H](CO)[C@H](c3ccc(-c4cccc(C)c4)cc3)[C@@H]2C1	0	0	22	0
COc1ccc(NC(=O)CCNS(=O)(=O)c2ccc(Br)s2)cc1	-	0	0	-
O=C(NCc1cccnc1)c1cc(Cl)ccc1[N+](=O)[O-]	-	-	-	0
O=S(=O)(c1ccccc1)N1CC2(C1)[C@H](c1ccccc1)[C@H](CO)N2CC1CCOCC1	0	0	0	0
COc1ccc2c3c(n(C)c2c1)[C@@H](CO)N(S(C)(=O)=O)CC31CN(C(=O)c2ccccn2)C1	0	0	34	0
CCCNC(=O)Nc1ccc2c(c1)OC[C@H](C)N(C(=O)C1CC1)C[C@H](C)[C@@H](OC)CN(C)C2=O	0	92.6	0	0
COc1ccc(C(=O)NCCOc2cccc(Oc3ccccc3)c2)cc1OC	0	0	48	0
COc1ccc(N(CC(=O)N2CCN(C)CC2)S(=O)(=O)c2cc(C)ccc2OC)cc1Cl	0	0	83.2	0
CCN(CC)C(=O)C1=C(C)N(CCCN2CCCC2=O)C(=O)C(CC(=O)NCC2CCCCC2)C1 (stereo not drawn)	0	0	74	0
C[C@@H]1CN([C@H](C)CO)C(=O)c2cccc(NC(=O)Nc3ccccc3)c2O[C@@H]1CN(C)Cc1ccc(Cl)c(Cl)c1	-	0	76	0
CCCCCCN1C[C@H](n2cc(-c3ccc(F)cc3)nn2)[C@@H](O)C[C@@H]1c1ccccc1	0	0	93	0
COc1cccc(NC(=S)NCCN2CCOCC2)c1	0	-	-	0
Cc1ccc(S(=O)(=O)N(C)C[C@@H]2Oc3ccc(NC(=O)NC4CCCCC4)cc3CC(=O)N([C@@H](C)CO)C[C@@H]2C)cc1	0	0	35	0
